Test results from ChEMBL document CHEMBL1147884, “Further studies on the effect of lysine at the C-terminus of the Dmt-Tic opioid pharmacophore” (Bioorg Med Chem, 2007).
Starred links: 1 amine or outer side, 2 acyl side, 3 side chain; linkers in the order of their positions; H or OH if unused. Non-standard residues stand in square brackets, D forms with d. Residues, ends and D or L forms follow the SMILES beside them. *: point of attachment. Dmt = Cc1cc(O)cc(C)c1C[C@H](N)C(=O)O; εLys = N[C@@H](CCCCN[*:1])C(=O)[*:2]; Tic = O=C(O)[C@@H]1Cc2ccccc2CN1; NHBn = c1ccc(CN*)cc1; NHPh = c1ccc(N*)cc1

What was measured:
[1] = molecular target: T1, Opioid receptors; mu & delta (Rattus norvegicus) (UniProt P33533+P33535); assay: Selectivity ratio of Ki for rat delta opioid receptor to Ki for rat mu opioid receptor; type: protein assay
T1 sequence (P33533 whole entry, looked up): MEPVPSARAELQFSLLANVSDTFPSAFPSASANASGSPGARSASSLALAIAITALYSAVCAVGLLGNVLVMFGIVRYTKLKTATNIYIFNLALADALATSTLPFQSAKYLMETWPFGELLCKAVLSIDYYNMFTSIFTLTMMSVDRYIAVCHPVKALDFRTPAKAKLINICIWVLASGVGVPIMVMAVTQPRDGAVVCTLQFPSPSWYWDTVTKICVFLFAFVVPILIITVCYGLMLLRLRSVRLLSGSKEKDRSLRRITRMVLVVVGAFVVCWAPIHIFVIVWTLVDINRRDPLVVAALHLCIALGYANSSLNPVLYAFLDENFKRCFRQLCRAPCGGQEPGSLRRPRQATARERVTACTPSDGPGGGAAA
T1 sequence (P33535 whole entry, looked up): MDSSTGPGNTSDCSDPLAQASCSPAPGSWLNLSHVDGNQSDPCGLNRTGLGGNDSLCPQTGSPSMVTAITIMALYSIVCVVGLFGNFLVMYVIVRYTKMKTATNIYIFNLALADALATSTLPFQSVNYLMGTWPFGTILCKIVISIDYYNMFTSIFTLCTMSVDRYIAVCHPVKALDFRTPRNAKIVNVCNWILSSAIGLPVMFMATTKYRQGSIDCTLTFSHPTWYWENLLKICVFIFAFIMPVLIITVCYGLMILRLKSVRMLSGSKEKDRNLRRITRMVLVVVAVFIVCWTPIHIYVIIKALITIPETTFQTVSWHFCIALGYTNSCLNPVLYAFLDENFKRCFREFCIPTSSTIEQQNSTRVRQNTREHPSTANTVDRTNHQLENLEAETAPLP

Mu-type opioid receptor [2] = molecular target: Mu-type opioid receptor (Rattus norvegicus, UniProt P33535); assay: Displacement of [3H]DAMGO 2 from mu opioid receptor in Sprague-Dawley rat brain P2 synaptosomal membrane
Sequence of Mu-type opioid receptor (Rattus norvegicus, UniProt P33535) (P33535 whole entry): as the sequence (P33535 whole entry, looked up) above
Procedure, shortened: (§1)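 Competition binding at equilibrium, 2.5 h at 23 °C, on rat brain P2 synaptosomes preincubated to remove endogenous opioids, stored at -80 °C in buffered 20% glycerol. Five to eight peptide doses, duplicate assays, 3-5 independent preparations. Filtration on polyethylenimine-soaked (0.1%) glass fibre filters, three washes in ice-cold buffered BSA; Ki by Cheng-Prusoff, mean ± SE.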

[3] = molecular target: Delta-type opioid receptor (Rattus norvegicus, UniProt P33533); assay: Displacement of [3H]deltorphin 2 from delta opioid receptor in Sprague-Dawley rat brain P2 synaptosomal membrane; procedure, shortened: as §1
Sequence of Delta-type opioid receptor (Rattus norvegicus, UniProt P33533) (P33533 whole entry): as the sequence (P33533 whole entry, looked up) above

Mu-type opioid receptor [4] = molecular target: Mu-type opioid receptor (Cavia porcellus, UniProt P97266); assay: Agonist activity at mu opioid receptor in Hartley guinea pig ileum assessed as inhibition of electrically-stimulated contraction; type: functional, tissue-based
Sequence of Mu-type opioid receptor (Cavia porcellus, UniProt P97266) (P97266 whole entry): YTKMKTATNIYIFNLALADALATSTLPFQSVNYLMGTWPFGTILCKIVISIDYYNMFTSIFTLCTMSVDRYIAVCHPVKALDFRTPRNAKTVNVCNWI
Procedure, shortened: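 Myenteric plexus-longitudinal muscle strips (2-3 cm) from small intestine of male Hartley guinea pigs in organ bath, physiological buffer pH 7.5. Inhibition of electrically evoked contraction; IC50 (nM) from dose-response curves, mean ± SE of five or six separate tissue assays; endomorphin-2 as internal standard.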

[5] = molecular target: Delta-type opioid receptor (Mus musculus, UniProt P32300); assay: Antagonist activity at delta opioid receptor in mouse vas deferens assessed as inhibition of electrically-stimulated contraction; type: functional, tissue-based; conditions: read-out: pA2 (converted)
Sequence of Delta-type opioid receptor (Mus musculus, UniProt P32300) (P32300 whole entry): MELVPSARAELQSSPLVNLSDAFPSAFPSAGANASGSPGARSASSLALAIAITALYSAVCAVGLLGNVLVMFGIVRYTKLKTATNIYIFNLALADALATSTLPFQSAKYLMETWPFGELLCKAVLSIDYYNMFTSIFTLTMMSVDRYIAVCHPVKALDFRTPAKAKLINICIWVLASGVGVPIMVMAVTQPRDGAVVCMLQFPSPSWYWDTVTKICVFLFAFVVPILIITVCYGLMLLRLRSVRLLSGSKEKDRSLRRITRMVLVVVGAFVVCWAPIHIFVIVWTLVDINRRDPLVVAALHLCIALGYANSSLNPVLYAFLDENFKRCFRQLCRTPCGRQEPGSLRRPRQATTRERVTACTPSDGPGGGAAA
Procedure, shortened: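 Single mouse vas deferens in organ bath, balanced salt physiological buffer pH 7.5, electrically stimulated. Antagonism measured against δ-agonist deltorphin II; pA2 derived by Schild plot (method of Kosterlitz and Watt).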

[6] = molecular target: T1, Opioid receptors; mu & delta (Rattus norvegicus); assay: Selectivity ratio of Ki for mu opioid receptor to Ki for delta opioid receptor; type: protein assay

Row | Structure (SMILES) | Ratio Ki [1] | Ki (Mu-type opioid receptor [2]) [nM] | Ki [3] [nM] | IC50 (Mu-type opioid receptor [4]) [nM] | Kb [5] [nM] | Ratio Ki [6]
1 | Cc1cc(O)cc(C)c1C[C@H](N)C(=O)N1Cc2ccccc2C[C@H]1C(=O)NCCCC[C@H](N)C(=O)Nc1ccccc1 (H-[Dmt]-[Tic]-[εLys]-NHPh) | 2.3 | 0.89 | 2.02 | 515 | 12 | 
2 | CC(=O)N[C@@H](CCCCNC(=O)[C@@H]1Cc2ccccc2CN1C(=O)[C@@H](N)Cc1c(C)cc(O)cc1C)c1nc2ccccc2[nH]1 |  | 0.99 | 0.21 | 610 | 7.59 | 4.7
3 | Cc1cc(O)cc(C)c1C[C@H](N)C(=O)N1Cc2ccccc2C[C@H]1C(=O)NCCCC[C@H](NC(=O)OCc1ccccc1)C(=O)Nc1ccccc1 |  | 2.67 | 0.47 | 711 | 5.89 | 5.7
4 | Cc1cc(O)cc(C)c1C[C@H](N)C(=O)N1Cc2ccccc2C[C@H]1C(=O)NCCCC[C@H](NC(=O)OCc1ccccc1)c1nc2ccccc2[nH]1 |  | 2.78 | 0.86 | 618 | 15.1 | 3.2
5 | CC(=O)N[C@@H](CCCCNC(=O)[C@@H]1Cc2ccccc2CN1C(=O)[C@@H](N)Cc1c(C)cc(O)cc1C)C(=O)NCc1ccccc1 |  | 3.43 | 0.21 | 1990 | 8.51 | 16.3
6 | Cc1cc(O)cc(C)c1C[C@H](N)C(=O)N1Cc2ccccc2C[C@H]1C(=O)NCCCC[C@H](N)C(=O)NCc1ccccc1 (H-[Dmt]-[Tic]-[εLys]-NHBn) | 1.7 | 0.6 | 1 | 553 | 15.5 | 
7 | Cc1cc(O)cc(C)c1C[C@H](N)C(=O)N1Cc2ccccc2C[C@H]1C(=O)NCCCC[C@H](N)c1nc2ccccc2[nH]1 | 2.6 | 1.02 | 2.64 | 434 | 8.13 | 
8 | CC(=O)N[C@@H](CCCCNC(=O)[C@@H]1Cc2ccccc2CN1C(=O)[C@@H](N)Cc1c(C)cc(O)cc1C)C(=O)Nc1ccccc1 |  | 2.57 | 0.22 | 486 | 6.61 | 11.7
9 | Cc1cc(O)cc(C)c1C[C@H](N)C(=O)N1Cc2ccccc2C[C@H]1C(=O)NCCCC[C@H](NC(=O)OCc1ccccc1)C(=O)NCc1ccccc1 |  | 3.15 | 0.53 | 1450 | 5.37 | 5.9
